According to ChEMBL document CHEMBL1250434, “A novel achiral seco-cyclopropylpyrido[e]indolone (CPyI) analog of CC-1065 and the duocarmycins: synthesis, DNA interactions, in vivo anticancer and anti-parasitic evaluation” (Bioorg Med Chem, 2010):

Columns and labels:
SNB-75 = assay: Cytotoxicity against human SNB75 cells after 48 hrs by sulforhodamine B assay; format: functional; settings: SNB-75, 48 h, read-out: pLC50 (the source's name) (converted)
Procedure, shortened: (§1)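 NCI human cancer cell line panel. Continuous 48 h drug exposure, viability by sulforhodamine B. GI50, TGI and LC50 derived from dose–response curves.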

786-0 = assay: Cytotoxicity against human 786-0 cells after 48 hrs by sulforhodamine B assay; format: functional; settings: 786-0, 48 h, read-out: pLC50 (the source's name) (converted); procedure, shortened: as §1
NCI-H322M = assay: Cytotoxicity against human NCI-H322M cells after 48 hrs by sulforhodamine B assay; format: functional; settings: read-out: pLC50 (the source's name) (converted); procedure, shortened: as §1
Mus musculus [1] = assay: Toxicity in mouse B16F0 cells xenografted C57/BL/6J mouse assessed as reduction of body weight at 10 mg/kg, ip administered on day 1, 5, and 9 measured after 21 days; format: organism-based; design: dose 10 mg/kg, route intraperitoneal; settings: in vivo, 504 h
Procedure, shortened: (§2)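 Female C57/BL/6J mice, 5–7 weeks old, 8 per group, carrying sc B16-F0 flank tumours implanted day 0. Dosed 10 mg/kg ip in 1:2 PET/5% glucose on days 1, 5 and 9; vehicle-treated controls on the same schedule. Body weights recorded every other day.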

[2] = Antitumor activity against mouse B16F0 cells xenografted in C57/BL/6J mouse assessed as […] at 10 mg/kg, ip administered on day 1, 5, and 9 measured after 21 days; format: functional; settings: route intraperitoneal
Procedure, shortened: (§3)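 Female C57/BL/6J mice, 5–7 weeks old, 8 per group. Given 200,000 cultured B16-F0 cells (PBS-washed, not mouse-passaged) sc in the left flank on day 0. Dosed 10 mg/kg ip in 1:2 PET/5% glucose on days 1, 5 and 9; controls received vehicle. Tumours measured by caliper about every other day. Volume = length × width². Measurements stopped when 50% of the group had died.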

SNB-19 = assay: Cytotoxicity against human SNB19 cells after 48 hrs by sulforhodamine B assay; format: functional; settings: SNB-19, 48 h, read-out: pLC50 (the source's name) (converted); procedure, shortened: as §1
Nucleic Acid = assay: Binding affinity to pUC18 DNA assessed as DNA alkylating activity after 5 hrs by thermal cleavage assay; format: nucleic-acid assay; settings: Escherichia coli
Procedure, shortened: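 PCR probe from the 749–956 region of pUC18. DNA precipitated and lyophilised, then heated at 90 °C for 30 min in sodium citrate buffer (pH 7.2) to cleave at alkylated adenines. Fragments resolved by electrophoresis.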

Leishmania mexicana = assay: Antimicrobial activity against promastigotes of Leishmania mexicana assessed as inhibition of cell proliferation after 72 hrs by alamar blue assay; format: functional, organism-based
Procedure, shortened: (§4)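 Promastigotes at 5 × 10^4 cells/well in DME-L medium with 10% heat-inactivated FBS, hemin, xanthine and penicillin-streptomycin. Exposed to 0.03 nM to 64 µM compound for 72 h at 26 °C. Alamar blue added, incubated 15 h, dye reduction read by fluorescence ex 530/em 590 nm.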

OVCAR-3 = assay: Cytotoxicity against human OVCAR-3 cells after 48 hrs by sulforhodamine B assay; format: functional; settings: OVCAR-3, 48 h, read-out: pLC50 (the source's name) (converted); procedure, shortened: as §1
HOP-92 = assay: Cytotoxicity against human HOP92 cells after 48 hrs by sulforhodamine B assay; format: functional; settings: HOP-92, 48 h, read-out: pLC50 (the source's name) (converted); procedure, shortened: as §1
NCI-H23 = assay: Cytotoxicity against human NCI-H23 cells after 48 hrs by sulforhodamine B assay; format: functional; settings: NCI-H23, 48 h, read-out: pLC50 (the source's name) (converted); procedure, shortened: as §1
IGROV-1 = assay: Cytotoxicity against human IGROV1 cells after 48 hrs by sulforhodamine B assay; format: functional; settings: IGROV-1, 48 h, read-out: pLC50 (the source's name) (converted); procedure, shortened: as §1
NCI-H522 = assay: Cytotoxicity against human NCI-H522 cells after 48 hrs by sulforhodamine B assay; format: functional; settings: NCI-H522, 48 h, read-out: pLC50 (the source's name) (converted); procedure, shortened: as §1
UO-31 = assay: Cytotoxicity against human UO31 cells after 48 hrs by sulforhodamine B assay; format: functional; settings: UO-31, 48 h, read-out: pLC50 (the source's name) (converted); procedure, shortened: as §1
CAKI-1 = assay: Cytotoxicity against human Caki1 cells after 48 hrs by sulforhodamine B assay; format: functional; settings: CAKI-1, 48 h, read-out: pLC50 (the source's name) (converted); procedure, shortened: as §1
BT-549 = assay: Cytotoxicity against human BT549 cells after 48 hrs by sulforhodamine B assay; format: functional; settings: BT-549, 48 h, read-out: pLC50 (the source's name) (converted); procedure, shortened: as §1
SF-539 = assay: Cytotoxicity against human SF539 cells after 48 hrs by sulforhodamine B assay; format: functional; settings: SF-539, 48 h, read-out: pLC50 (the source's name) (converted); procedure, shortened: as §1
Leishmania donovani = assay: Antimicrobial activity against promastigotes of Leishmania donovani assessed as inhibition of cell proliferation after 72 hrs by alamar blue assay; format: functional, organism-based; procedure, shortened: as §4
[3] = Antitumor activity against mouse B16F0 cells xenografted in C57/BL/6J mouse assessed as […] at 10 mg/kg, ip administered on day 1, 5, and 9 measured after 16 days; format: functional; settings: route intraperitoneal; procedure, shortened: as §3
OVCAR-8 = assay: Cytotoxicity against human OVCAR8 cells after 48 hrs by sulforhodamine B assay; format: functional; settings: OVCAR-8, 48 h, read-out: pLC50 (the source's name) (converted); procedure, shortened: as §1
DU-145 = assay: Cytotoxicity against human DU145 cells after 48 hrs by sulforhodamine B assay; format: functional; settings: DU-145, 48 h, read-out: pLC50 (the source's name) (converted); procedure, shortened: as §1
UACC-62 = assay: Cytotoxicity against human UACC62 cells after 48 hrs by sulforhodamine B assay; format: functional; settings: UACC-62, 48 h, read-out: pLC50 (the source's name) (converted); procedure, shortened: as §1
COLO 205 = assay: Cytotoxicity against human COLO205 cells after 48 hrs by sulforhodamine B assay; format: functional; settings: COLO 205, 48 h, read-out: pLC50 (the source's name) (converted); procedure, shortened: as §1
M14 = assay: Cytotoxicity against human M14 cells after 48 hrs by sulforhodamine B assay; format: functional; settings: M14, 48 h, read-out: pLC50 (the source's name) (converted); procedure, shortened: as §1
OVCAR-4 = assay: Cytotoxicity against human OVCAR4 cells after 48 hrs by sulforhodamine B assay; format: functional; settings: OVCAR-4, 48 h, read-out: pLC50 (the source's name) (converted); procedure, shortened: as §1
Plasmodium falciparum = assay: Antimicrobial activity against Plasmodium falciparum infected in human erythrocytes assessed as growth inhibition; format: functional, organism-based
Procedure, shortened: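 P. falciparum grown in human erythrocytes at 3–5% hematocrit in complete medium. In vitro growth assay at six concentrations, in triplicate, in three independent experiments.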

HT-29 = assay: Cytotoxicity against human HT-29 cells after 48 hrs by sulforhodamine B assay; format: functional; settings: HT-29, 48 h, read-out: pLC50 (the source's name) (converted); procedure, shortened: as §1
L1210 [4] = assay: Cytotoxicity against mouse L1210 cells after 3 days by MTT assay; format: functional, cell-based; settings: L1210, 72 h
Procedure, shortened: (§5)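 Murine tumour cells under continuous drug exposure for 3 days. Growth inhibition measured by MTT assay. IC50 is the concentration inhibiting growth by 50%.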

KM12 = assay: Cytotoxicity against human KM12 cells after 48 hrs by sulforhodamine B assay; format: functional; settings: KM12, 48 h, read-out: pLC50 (the source's name) (converted); procedure, shortened: as §1
SF-268 = assay: Cytotoxicity against human SF268 cells after 48 hrs by sulforhodamine B assay; format: functional; settings: SF-268, 48 h, read-out: pLC50 (the source's name) (converted); procedure, shortened: as §1
Mus musculus [5] = assay: Systemic toxicity in mouse B16F0 cells xenografted C57/BL/6J mouse assessed as reduction of body weight at 10 mg/kg, ip administered on day 1, 5, and 9 measured after 21 days; format: organism-based; design: dose 10 mg/kg, route intraperitoneal; settings: in vivo, 504 h; procedure, shortened: as §2
[6] = Cytotoxicity against human Hs 578T cells after 48 hrs by sulforhodamine B assay; format: functional; settings: read-out: pLC50 (the source's name) (converted); procedure, shortened: as §1
SK-MEL-28 = assay: Cytotoxicity against human SK-MEL-28 cells after 48 hrs by sulforhodamine B assay; format: functional; settings: SK-MEL-28, 48 h, read-out: pLC50 (the source's name) (converted); procedure, shortened: as §1
T47D = assay: Cytotoxicity against human T47D cells after 48 hrs by sulforhodamine B assay; format: functional; settings: read-out: pLC50 (the source's name) (converted); procedure, shortened: as §1
SK-OV-3 = assay: Cytotoxicity against human SKOV3 cells after 48 hrs by sulforhodamine B assay; format: functional; settings: SK-OV-3, 48 h, read-out: pLC50 (the source's name) (converted); procedure, shortened: as §1
CCRF-CEM = assay: Cytotoxicity against human CCRF-CEM cells after 48 hrs by sulforhodamine B assay; format: functional; settings: read-out: pLC50 (the source's name) (converted); procedure, shortened: as §1
SW-620 = assay: Cytotoxicity against human SW620 cells after 48 hrs by sulforhodamine B assay; format: functional; settings: SW-620, 48 h, read-out: pLC50 (the source's name) (converted); procedure, shortened: as §1
EKVX = assay: Cytotoxicity against human EKVX cells after 48 hrs by sulforhodamine B assay; format: functional; settings: read-out: pLC50 (the source's name) (converted); procedure, shortened: as §1
SF-295 = assay: Cytotoxicity against human SF295 cells after 48 hrs by sulforhodamine B assay; format: functional; settings: SF-295, 48 h, read-out: pLC50 (the source's name) (converted); procedure, shortened: as §1
HCT-15 = assay: Cytotoxicity against human HCT15 cells after 48 hrs by sulforhodamine B assay; format: functional; settings: HCT-15, 48 h, read-out: pLC50 (the source's name) (converted); procedure, shortened: as §1
A549 = assay: Cytotoxicity against human A549 cells after 48 hrs by sulforhodamine B assay; format: functional; settings: A549, 48 h, read-out: pLC50 (the source's name) (converted); procedure, shortened: as §1
[7] = Cytotoxicity against mouse B16F0 cells after 3 days by MTT assay; format: functional, cell-based; settings: B16F0, 72 h; procedure, shortened: as §5
Trypanosoma brucei = assay: Antimicrobial activity against procyclic form of Trypanosoma brucei 427 assessed as inhibition of cell proliferation after 72 hrs by alamar blue assay; format: functional, organism-based; settings: Trypanosoma brucei, 427, 72 h
Procedure, shortened: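 T. brucei 427 procyclic forms grown in SDM 79 medium with 0.03 nM to 64 µM compound for 72 h at 26 °C. Proliferation read by Alamar blue reduction after a further 15 h, fluorescence ex 530/em 590 nm.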

L1210 [8] = assay: Selectivity ratio of IC50 for mouse L1210 cells to IC50 for mouse B16F0 cells; format: functional
PC-3 = assay: Cytotoxicity against human PC3 cells after 48 hrs by sulforhodamine B assay; format: functional; settings: PC-3, 48 h, read-out: pLC50 (the source's name) (converted); procedure, shortened: as §1
HOP-62 = assay: Cytotoxicity against human HOP62 cells after 48 hrs by sulforhodamine B assay; format: functional; settings: HOP-62, 48 h, read-out: pLC50 (the source's name) (converted); procedure, shortened: as §1
SK-MEL-2 = assay: Cytotoxicity against human SK-MEL-2 cells after 48 hrs by sulforhodamine B assay; format: functional; settings: SK-MEL-2, 48 h, read-out: pLC50 (the source's name) (converted); procedure, shortened: as §1
NCI-H460 = assay: Cytotoxicity against human NCI-H460 cells after 48 hrs by sulforhodamine B assay; format: functional; settings: NCI-H460, 48 h, read-out: pLC50 (the source's name) (converted); procedure, shortened: as §1

COc1cc2cc(C(=O)Nc3cc(O)c4ncc(C)cc4c3CCCl)[nH]c2c(OC)c1OC
CC50 (SNB-75): 0.0115 µM
CC50 (786-0): 0.135 µM
CC50 (NCI-H322M): 0.123 µM
Activity (Mus musculus [1]): Non-toxic
Activity [2]: 2000 mm3
CC50 (SNB-19): 100 µM
Activity (Nucleic Acid): Dose-dependent effect
IC50 (Leishmania mexicana): 0.119 µM
CC50 (OVCAR-3): 2.63 µM
CC50 (HOP-92): 28.2 µM
CC50 (NCI-H23): < 0.01 µM
CC50 (IGROV-1): > 100 µM
CC50 (NCI-H522): > 100 µM
CC50 (UO-31): > 100 µM
CC50 (CAKI-1): 1.55 µM
CC50 (BT-549): > 100 µM
CC50 (SF-539): 0.151 µM
IC50 (Leishmania donovani): 0.34 µM
Activity [3]: 1700 mm3
CC50 (OVCAR-8): 0.275 µM
CC50 (DU-145): 2.19 µM
CC50 (UACC-62): < 0.01 µM
CC50 (COLO 205): > 100 µM
CC50 (M14): < 0.01 µM
CC50 (OVCAR-4): 6.03 µM
IC50 (Plasmodium falciparum): 0.0018 µM
CC50 (HT-29): > 100 µM
IC50 (L1210 [4]): 0.00072 µM
CC50 (KM12): 0.191 µM
CC50 (SF-268): > 100 µM
Activity (Mus musculus [5]): Toxic
CC50 [6]: > 100 µM
CC50 (SK-MEL-28): > 100 µM
CC50 (T47D): > 100 µM
CC50 (SK-OV-3): > 100 µM
CC50 (CCRF-CEM): > 100 µM
CC50 (SW-620): > 100 µM
CC50 (EKVX): 3.02 µM
CC50 (SF-295): 20.9 µM
CC50 (HCT-15): > 100 µM
CC50 (A549): > 100 µM
IC50 [7]: 0.0023 µM
IC50 (Trypanosoma brucei): 0.056 µM
Ratio (L1210 [8]): 10
CC50 (PC-3): 11.5 µM
CC50 (HOP-62): < 0.01 µM
CC50 (SK-MEL-2): > 100 µM
CC50 (NCI-H460): 81.3 µM
